Results from different studies.
Compare with care: the assays were run in different laboratories.
FLT3: Receptor-type tyrosine-protein kinase FLT3 (FLT3, Homo sapiens, UniProt P36888)
CSNK1D: Casein kinase I isoform delta (CSNK1D, Homo sapiens, UniProt P48730)
HTR2C: 5-hydroxytryptamine receptor 2C (HTR2C, Homo sapiens, UniProt P28335)
PLCD1: 1-phosphatidylinositol 4,5-bisphosphate phosphodiesterase delta-1 (PLCD1, Homo sapiens, UniProt P51178)
FLT3 ITD: Receptor-type tyrosine-protein kinase FLT3 (FLT3, Homo sapiens, UniProt P36888, ITD)
FLT3 F691L: Receptor-type tyrosine-protein kinase FLT3 (FLT3, Homo sapiens, UniProt P36888, F691L)

Structure (SMILES) | target | read-out | action | method | endpoint | value
Cc1n[nH]c2ccc3nc(-c4ccc(C(=O)NCCN(C)C)cc4)c4c(c3c12)CCCCC4 | FLT3 | enzyme activity | inhibitor | – | IC50 | 99 nM
c1ccc(CNCc2ccc(CN3CCCNCCNCCCNCC3)cc2)nc1 | CSNK1D | binding | – | SPR | Kd | > 50 µM
COc1cc2c3c(c1OC)-c1c(OC)ccc(N4CCOCC4)c1CC3N(C)CC2 (stereo not drawn) | HTR2C | cell-free assay | – | radioligand | Ki | 2.71 µM
CN(C)CCNC(=O)c1ccc(-c2nc3ccc4[nH]ncc4c3c3c2CCCCC3)c(F)c1 | FLT3 | enzyme activity | inhibitor | – | IC50 | 53 nM
CCOc1ccc(C(=O)CC(SCc2ccccc2Br)C(=O)O)cc1 (stereo not drawn) | PLCD1 | ligand displacement | – | FP | Ki | > 1000 µM
COc1cc2c3c(c1OC)-c1c(OC)ccc(Br)c1CC3N(C)CC2 (stereo not drawn) | HTR2C | cell-free assay | – | radioligand | Ki | 2.2 µM
CCOc1ccc(C(=O)CC(SCc2ccc(Cl)cc2)C(=O)O)cc1 (stereo not drawn) | PLCD1 | ligand displacement | – | FP | Ki | 780 µM
CNC(=O)c1ccc(OC)c(Br)c1 | CSNK1D | binding | – | SPR | Kd | > 50 µM
CCOc1cccc(C(=O)CC(SCc2ccc(Cl)cc2)C(=O)O)c1 (stereo not drawn) | PLCD1 | ligand displacement | – | FP | Ki | 474 µM
COc1cc(C(C)=O)c(F)cc1O | CSNK1D | binding | – | SPR | Kd | > 50 µM
Cc1n[nH]c2ccc3nc(-c4ccc(C(=O)NCCN(C)C)cc4)c4c(c3c12)CCC(F)(F)C4 | FLT3 ITD | enzyme activity | inhibitor | – | IC50 | 355 nM
N#Cc1ccc(O)cc1F | CSNK1D | binding | – | SPR | Kd | 20 to 50 µM
Cc1n[nH]c2ccc3nc(-c4ccc(C(=O)NCCN(C)C)cc4)c4c(c3c12)CCCC4 | FLT3 F691L | enzyme activity | inhibitor | – | IC50 | 53 nM
COc1ccccc1C(=O)CC(SCc1ccc(Cl)cc1)C(=O)O (stereo not drawn) | PLCD1 | ligand displacement | – | FP | Ki | > 1000 µM
CN(C)CCN(C)C(=O)c1ccc(-c2nc3ccc4[nH]ncc4c3c3c2CCCCC3)cn1 | FLT3 ITD | enzyme activity | inhibitor | – | IC50 | > 1000 nM
CCOc1cccc(C(=O)CC(SCc2cccc(Br)c2)C(=O)O)c1 (stereo not drawn) | PLCD1 | ligand displacement | – | FP | Ki | 605 µM
CCn1c2ccccc2c2cc(Nc3ccnc(NCCCN4CCOCC4)n3)ccc21 | CSNK1D | binding | – | SPR | Kd | > 50 µM
C#CCOc1cccc(C(=O)CC(SCc2cccc(Br)c2)C(=O)O)c1 (stereo not drawn) | PLCD1 | ligand displacement | – | FP | Ki | 710 µM
O=c1[nH]c(N2CCCC2)nc2ccccc12 | CSNK1D | binding | – | SPR | Kd | 43.8 µM
COc1cc2c3c(c1OC)-c1c(OC)ccc(O)c1CC3N(C)CC2 (stereo not drawn) | HTR2C | cell-free assay | – | radioligand | Ki | 4.3 µM
CCOc1ccc(C(=O)CC(SCc2cccc(Br)c2)C(=O)O)cc1 (stereo not drawn) | PLCD1 | ligand displacement | – | FP | Ki | 630 µM
CN(C)C(=O)c1cc2cnc(Nc3ccc(C(=O)NCCCCCCOc4cccc5c4C(=O)N(C4CCC(=O)NC4=O)C5=O)cc3)nc2n1C1CCCC1 (stereo not drawn) | Ephrin type-B receptor 6 (EPHB6, Homo sapiens, UniProt O15197) | binding | – | competition with immobilised ligand | Kd | < 0.2 µM
Brc1ccc2nccnc2c1 | CSNK1D | binding | – | SPR | Kd | > 50 µM
COc1cccc(C(=O)CC(SCc2ccc(Cl)cc2)C(=O)O)c1 (stereo not drawn) | PLCD1 | ligand displacement | – | FP | Ki | > 1000 µM
O=C(NCCN1CCCCC1)c1ccc(-c2nc3ccc4[nH]ncc4c3c3c2CCCC3)cc1 | FLT3 ITD | enzyme activity | inhibitor | – | IC50 | 741 nM
c1ccc(-c2nnc(NCc3ccccn3)o2)cc1 | CSNK1D | binding | – | SPR | Kd | > 50 µM
Cc1n[nH]c2ccc3nc(-c4ccc(C(=O)NCCN(C)C)cc4F)c4c(c3c12)CCCC4 | Receptor-type tyrosine-protein kinase FLT3 (FLT3, Homo sapiens, UniProt P36888, D835Y) | enzyme activity | inhibitor | – | IC50 | 5 nM
O=C(O)c1cc(-c2ccc(-c3ccc(Cl)s3)cc2)c2ccc(-c3ccc(C(F)(F)F)cc3)cc2c1 | HTR2C | cell-free assay | – | radioligand | Ki | 0.91 µM
CN(C)CCNC(=O)c1ccc(-c2nc3ccc4[nH]ncc4c3c3c2CCCC3)cc1 | FLT3 F691L | enzyme activity | inhibitor | – | IC50 | 157 nM
CSCC[C@H](NC(C)=O)C(=O)N[C@@H](CC(=O)O)C(=O)N[C@@H](Cc1ccccc1)C(N)=O | Gastrin/cholecystokinin type B receptor (CCKBR, Homo sapiens, UniProt P32239) | β-arrestin recruitment | agonist | – | EC50 | 18.7 µM
